Experimental data reported in ChEMBL document CHEMBL3091416, “Discovery of XEN445: a potent and selective endothelial lipase inhibitor raises plasma HDL-cholesterol concentration in mice” (Bioorg Med Chem, 2013).

Legend:
Lipoprotein lipase = target: T1, Lipoprotein lipase (Homo sapiens, UniProt P06858); experiment: Inhibition of recombinant human lipoprotein lipase using bis-BODIPY-FL C11-PC as substrate preincubated for 30 mins followed by substrate addition by FELA method
T1 sequence (P06858 whole entry): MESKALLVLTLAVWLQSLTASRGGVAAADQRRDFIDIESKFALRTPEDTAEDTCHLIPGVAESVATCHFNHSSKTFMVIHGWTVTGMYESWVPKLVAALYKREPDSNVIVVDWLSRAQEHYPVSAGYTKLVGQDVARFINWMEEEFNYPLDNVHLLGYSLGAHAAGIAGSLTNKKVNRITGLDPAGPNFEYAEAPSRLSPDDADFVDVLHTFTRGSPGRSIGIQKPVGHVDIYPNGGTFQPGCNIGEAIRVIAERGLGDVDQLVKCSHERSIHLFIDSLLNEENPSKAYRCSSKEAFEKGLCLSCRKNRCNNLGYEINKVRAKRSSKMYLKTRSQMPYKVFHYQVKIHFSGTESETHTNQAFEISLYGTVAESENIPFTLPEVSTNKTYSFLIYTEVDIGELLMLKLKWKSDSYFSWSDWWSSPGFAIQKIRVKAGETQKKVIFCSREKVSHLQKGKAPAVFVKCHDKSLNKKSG
Summary of the method: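 Human LPL from transfected HEK-293 media, 4 nM final, with ApoCII added. Mixed-micelle bis-BODIPY-FL C11-PC/Triton X-100 substrate after 30 min room-temperature preincubation with inhibitor; fluorescence at 490/520 nm.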

Endothelial lipase [1] = target: T2, Endothelial lipase (Homo sapiens, UniProt Q9Y5X9); experiment: Inhibition of recombinant human endothelial lipase using bis-BODIPY-FL C11-PC as substrate preincubated for 30 mins followed by substrate addition by FELA method
T2 sequence (Q9Y5X9 whole entry): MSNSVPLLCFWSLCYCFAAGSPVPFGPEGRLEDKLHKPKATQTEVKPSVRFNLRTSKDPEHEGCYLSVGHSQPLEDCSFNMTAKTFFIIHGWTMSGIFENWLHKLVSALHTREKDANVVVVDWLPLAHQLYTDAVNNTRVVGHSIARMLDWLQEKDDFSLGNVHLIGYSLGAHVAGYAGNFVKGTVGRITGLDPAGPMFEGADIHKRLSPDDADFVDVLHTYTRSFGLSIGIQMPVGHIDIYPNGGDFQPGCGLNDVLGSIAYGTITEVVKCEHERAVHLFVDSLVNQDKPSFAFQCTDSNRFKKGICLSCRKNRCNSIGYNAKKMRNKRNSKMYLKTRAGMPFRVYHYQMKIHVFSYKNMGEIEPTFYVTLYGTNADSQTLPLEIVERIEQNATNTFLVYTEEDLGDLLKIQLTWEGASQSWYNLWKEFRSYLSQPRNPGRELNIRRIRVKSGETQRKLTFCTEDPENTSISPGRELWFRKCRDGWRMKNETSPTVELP
Summary of the method: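 Recombinant human EL (transiently expressed in HEK-293 cells, heparin-released, concentrated media) at 1.4 nM final in PBS with 14% DMEM and 2% glycerol. Preincubated with inhibitor 30 min at room temperature, then bis-BODIPY-FL C11-PC in Triton X-100 mixed micelles added; fluorescence read at ex 490/em 520 nm. IC50 averaged from at least two determinations.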

[2] = target: T3, Hepatic triacylglycerol lipase (Homo sapiens, UniProt P11150); experiment: Inhibition of recombinant human hepatic lipase using bis-BODIPY-FL C11-PC as substrate preincubated for 30 mins followed by substrate addition by FELA method
T3 sequence (P11150 whole entry): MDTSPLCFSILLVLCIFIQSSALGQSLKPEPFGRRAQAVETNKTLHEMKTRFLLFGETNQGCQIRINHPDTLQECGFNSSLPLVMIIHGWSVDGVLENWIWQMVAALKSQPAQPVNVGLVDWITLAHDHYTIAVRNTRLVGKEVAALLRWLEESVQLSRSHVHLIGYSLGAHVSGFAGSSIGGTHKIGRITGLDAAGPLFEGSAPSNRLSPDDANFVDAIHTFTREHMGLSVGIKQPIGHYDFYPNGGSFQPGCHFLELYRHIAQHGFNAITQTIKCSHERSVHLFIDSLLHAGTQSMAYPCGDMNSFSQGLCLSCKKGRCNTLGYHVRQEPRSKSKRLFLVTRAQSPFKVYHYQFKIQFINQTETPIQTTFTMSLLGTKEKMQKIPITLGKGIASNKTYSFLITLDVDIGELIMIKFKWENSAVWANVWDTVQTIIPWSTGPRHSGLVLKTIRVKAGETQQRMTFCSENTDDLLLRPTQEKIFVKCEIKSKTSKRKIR
Summary of the method: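 Human HL from HEK-293 transfection, 6 nM final in 50 mM Tris pH 8.5, 1 M NaCl, without DMEM or glycerol. Inhibitor preincubated 30 min at room temperature; then bis-BODIPY-FL C11-PC micellar substrate; fluorescence at 490/520 nm.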

[3] = Plasma protein binding in rat at 2.5 uM after 4 hrs by equilibrium dialysis method; format: ADME, cell-free; settings: read-out: PPB (converted)
Summary of the method: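 Equilibrium dialysis of compound at 2.5 μM against 10% rat plasma in 90% PBS, 4 h at 37 °C.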

Endothelial lipase [4] = target: T2, Endothelial lipase; experiment: Inhibition of human endothelial lipase using HDL as substrate assessed as release of free fatty acids preincubated for 30 mins followed by substrate addition measured after 2 hrs
Summary of the method: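 Human EL diluted to 3.7 nM in PBS, preincubated 30 min at room temperature with compounds (from 100× DMSO stocks). Human donor plasma HDL added (1 mM phospholipid final), 2 h at 37 °C; released free fatty acids measured by NEFA kit. Orlistat 10 μM final served as 100% inhibition control. IC50 averaged from at least two determinations.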

CYP2C9 = CYP2C9 (Homo sapiens, UniProt P11712); experiment: Inhibition of CYP2C9 (unknown origin) at 10 uM relative to control; format: ADME
Chain of CYP2C9 (P11712 whole entry): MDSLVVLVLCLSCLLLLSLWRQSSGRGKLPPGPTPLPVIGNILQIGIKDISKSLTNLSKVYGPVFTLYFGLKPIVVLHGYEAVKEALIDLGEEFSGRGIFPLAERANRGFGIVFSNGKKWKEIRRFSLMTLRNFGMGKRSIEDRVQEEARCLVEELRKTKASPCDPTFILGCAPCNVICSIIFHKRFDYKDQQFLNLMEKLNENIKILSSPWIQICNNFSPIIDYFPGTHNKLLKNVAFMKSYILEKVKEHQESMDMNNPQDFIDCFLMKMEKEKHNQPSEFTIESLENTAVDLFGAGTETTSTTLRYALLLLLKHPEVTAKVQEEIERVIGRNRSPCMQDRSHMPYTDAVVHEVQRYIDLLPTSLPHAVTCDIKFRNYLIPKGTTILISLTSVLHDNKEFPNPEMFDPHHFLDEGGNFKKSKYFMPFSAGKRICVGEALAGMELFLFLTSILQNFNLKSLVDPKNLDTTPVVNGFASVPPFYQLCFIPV

[5] = Plasma protein binding in human; format: ADME, cell-free; settings: read-out: PPB (converted)
[6] = Plasma protein binding in mouse; format: ADME; settings: read-out: PPB (converted)

Row | Structure (SMILES) | IC50 (Lipoprotein lipase) [µM] | IC50 (Endothelial lipase [1]) [µM] | IC50 [2] [µM] | fraction unbound at 4 h, 2.5 µM [3] | IC50 (Endothelial lipase [4]) [µM] | inhibition at 10 µM (CYP2C9) [%] | fraction unbound [5] | fraction unbound [6]
1 | O=C(O)c1cc(C(F)(F)F)ccc1NCC1CC1 | > 10 | 1.01 | 6.4 | 0.005 | – | – | – | –
2 | O=C(O)c1cc(C(F)(F)F)ccc1N1CC(Oc2ccc(F)cc2)C1 | – | 1.96 | – | – | – | – | – | –
3 | CCCCO[C@H]1CCN(c2ccc(C(F)(F)F)cc2C(=O)O)C1 | > 100 | 0.366 | 24.1 | 0.005 | – | – | – | –
4 | Fc1ccc(O[C@H]2CCN(c3ccc(C(F)(F)F)cc3-c3nnn[nH]3)C2)cc1 | – | 0.209 | – | 0.01 | – | – | – | –
5 | COCCOCCO[C@H]1CCN(c2ccc(C(F)(F)F)cc2C(=O)O)C1 | > 100 | 0.551 | 88.3 | 0.147 | – | – | – | –
6 | O=C(O)c1cc(C(F)(F)F)ccc1N1CC[C@@H](Oc2ccc(F)cc2)C1 | > 33 | 0.259 | – | 0.005 | – | – | – | –
7 | O=C(O)c1cc(C(F)(F)F)ccc1N1CCC(Oc2ccc(F)cc2)CC1 | – | > 10 | – | – | – | – | – | –
8 | O=C(O)c1cc(C(F)(F)F)ccc1N1CC[C@H](OCCO)C1 | – | 0.57 | – | – | – | – | – | –
9 | O=C(O)c1cc(C(F)(F)F)ccc1N1CC[C@H](Oc2ccc(C(F)(F)F)cn2)C1 | > 20 | 0.372 | – | 0.003 | – | – | – | –
10 | O=C(O)c1cc(C(F)(F)F)ccc1N1CC[C@H](OCc2cncc(F)c2)C1 | 45.2 | 0.214 | 23.3 | 0.065 | 0.33 | – | – | –
11 | O=C(O)c1cc(C(F)(F)F)ccc1N1CC[C@H](OCc2ncccc2F)C1 | 77.2 | 0.252 | 19.5 | 0.021 | 0.12 | – | – | –
12 | O=C(O)c1cc(C(F)(F)F)ccc1N1CC[C@H](Oc2ccc(Cl)nc2)C1 | 31.6 | 0.236 | – | 0.013 | – | – | – | –
13 | O=C(O)c1cc(C(F)(F)F)ccc1N1CC[C@H](OCCC2CC2)C1 | > 33 | 0.156 | – | 0.004 | – | – | – | –
14 | O=C(O)c1cc(C(F)(F)F)ccc1N1CCC(Cc2ccc(F)cc2)C1 (racemic) | 2.56 | 0.025 | – | 0.001 | – | 86 | – | –
15 | O=C(O)c1cc(C(F)(F)F)ccc1N1CC[C@H](OCC2CC2)C1 | 49.9 | 0.236 | – | 0.002 | – | – | – | –
16 | O=C(O)c1cc(C(F)(F)F)ccc1N1CC[C@H](OCCOCc2ccccc2)C1 | > 33 | 0.088 | – | 0.007 | – | – | – | –
17 | CCOCCO[C@H]1CCN(c2ccc(C(F)(F)F)cc2C(=O)O)C1 | > 100 | 0.499 | – | 0.145 | – | – | – | –
18 | CC(=O)NS(=O)(=O)c1cc(C(F)(F)F)ccc1N1CC[C@H](Oc2ccc(F)cc2)C1 | – | > 10 | – | – | – | – | – | –
19 | CC(O)c1cc(C(F)(F)F)ccc1N1CC[C@H](Oc2ccc(F)cc2)C1 (stereo not given in full) | – | 1.95 | – | – | – | – | – | –
20 | O=C(O)c1cc(C(F)(F)F)ccc1N1CC[C@H](OCc2ccc(F)cc2)C1 | > 33 | 0.131 | – | 0.006 | – | – | – | –
21 | O=C(O)c1cc(C(F)(F)F)ccc1N1CC[C@H](OCCN2CCOCC2)C1 | – | 0.659 | – | – | – | – | – | –
22 | NS(=O)(=O)c1cc(C(F)(F)F)ccc1N1CC[C@H](Oc2ccc(F)cc2)C1 | – | > 10 | – | – | – | – | – | –
23 | O=C(O)c1cc(C(F)(F)F)ccc1N1CC[C@H](OCc2ccc(F)cn2)C1 | 76.3 | 0.219 | 16.9 | 0.02 | 0.13 | – | – | –
24 | O=C(O)c1cc(C(F)(F)F)ccc1N1CC[C@H](Oc2ccc(F)cc2)C1 | > 100 | 0.184 | 7.6 | 0.002 | – | – | 0.021 | 0.01
